Published values gathered from unrelated publications.
Protocols differ between the studies behind these lines.
Acetylcholinesterase: Acetylcholinesterase (Bos taurus, UniProt P23795)
Integrin alpha-V/beta-3: Integrin alpha-V/beta-3 (Homo sapiens, UniProt P05106+P06756)
LDHA: L-lactate dehydrogenase A chain (LDHA, Homo sapiens, UniProt P00338)
PTPN1: Tyrosine-protein phosphatase non-receptor type 1 (PTPN1, Homo sapiens, UniProt P18031)

SMILES | target | read-out | mode | method | pH | IC50 [µM]
CCCc1c(C2CCCCN2CCN2CCOCC2)[nH]c2cc(OC(F)(F)F)ccc12 (centres unmarked) | Plasma membrane ATPase 1 (PMA1, Saccharomyces cerevisiae, UniProt P05030) | ATPase activity | inhibitor |  |  | 26.9
c1ccc(CCCN2CCN(CCOC(c3ccccc3)c3ccccc3)CC2)cc1 | Glutathione reductase, mitochondrial (GSR, Homo sapiens, UniProt P00390) | enzyme activity | inhibitor | absorbance |  | > 100
CCC(CC)CSc1ccccc1OC(=O)NC | Acetylcholinesterase | enzyme activity | inhibitor | Ellman |  | 5.07
CC[C@H](C)[C@@H]([C@@H](CC(=O)N1CCC[C@H]1[C@H](OC)[C@@H](C)C(=O)N[C@@H](Cc1ccccc1)C(=O)O)OC)N(C)C(=O)[C@@H](NC(=O)[C@H](C(C)C)N(C)C(=O)CCc1cn(CCOCCOCCOCCOCC(=O)NCc2ccc(CN3C(=O)[C@H]4CC(=O)N[C@H](C(=O)O)CC(=O)NCC(=O)N[C@@H](CCCNC(=N)N)C(=O)NC[C@H]3C(=O)N4)cc2)nn1)C(C)C | Integrin alpha-V/beta-3 | ligand displacement |  |  |  | 0.0107
CC[n+]1c(-c2ccccc2)c2cc(N)ccc2c2ccc(N)cc21 | Acetylcholinesterase | enzyme activity | inhibitor | Ellman |  | 32.3
C#CCNc1nc(NCCCCC2CCN(Cc3ccccc3)CC2)c(C#N)cc1C#N | Amine oxidase [flavin-containing] A (MAOA, Homo sapiens, UniProt P21397) | enzyme activity | inhibitor | fluorescence |  | 53.3
COc1c(O[C@@H]2O[C@H](CO)[C@@H](O)[C@H](O)[C@H]2O[C@@H]2O[C@H](CO)[C@@H](O)[C@H](O)[C@H]2O)cc2oc(-c3ccc(O)cc3)cc(=O)c2c1O | LDHA | enzyme activity | inhibitor |  | pH 7.4 | > 500
CC(C)(C)OC(=O)N1CCN(C(=O)C(=O)CC(=O)c2cccc(OCc3ccccc3)c2)CC1 | PTPN1 | enzyme activity | inhibitor | absorbance | pH 7 | 39.5
CC(=O)N[C@@H](CS)C(=O)O | Angiotensin-converting enzyme 2 (ACE2, Homo sapiens, UniProt Q9BYF1) | enzyme activity | inhibitor | fluorescence |  | 173
CN(C)CCCN1c2ccccc2Sc2ccccc21 | Histamine H2 receptor (HRH2, Homo sapiens, UniProt P25021) | ligand displacement |  | radioligand |  | 0.11
CCCCc1ccc(NS(=O)(=O)c2ccc3c4c(cccc24)C(=O)N3)cc1 | PTPN1 | enzyme activity | inhibitor |  |  | 59.4
O=c1cc(-c2ccc(O)c(O)c2)oc2cc(O[C@@H]3O[C@H](CO)[C@@H](O)[C@H](O)[C@H]3O[C@@H]3O[C@H](CO)[C@@H](O)[C@H](O)[C@H]3O)cc(O)c12 | LDHA | enzyme activity | inhibitor |  | pH 7.4 | 163
CC[C@H](C)[C@@H]([C@@H](CC(=O)N1CCC[C@H]1[C@H](OC)[C@@H](C)C(=O)N[C@@H](Cc1ccccc1)C(=O)O)OC)N(C)C(=O)[C@@H](NC(=O)[C@H](C(C)C)N(C)C(=O)OCc1ccc(NC(=O)[C@H](C)NC(=O)[C@@H](NC(=O)CCc2cn(CCOCCOCCOCCOCC(=O)NCc3ccc(CN4C(=O)[C@H]5CC(=O)N[C@H](C(=O)O)CC(=O)NCC(=O)N[C@@H](CCCNC(=N)N)C(=O)NC[C@H]4C(=O)N5)cc3)nn2)C(C)C)cc1)C(C)C | Integrin alpha-V/beta-3 | ligand displacement |  |  |  | 0.0439
CNC(=O)Oc1ccccc1OC(C)C | Acetylcholinesterase | enzyme activity | inhibitor | Ellman |  | 1.83
NC(Cc1ccc(C(F)(F)[P-](F)(F)(F)(F)F)cc1)C(=O)O (centres unmarked) | PTPN1 | enzyme activity | inhibitor |  |  | 122
C[C@@H]1C/C=C/CCCCC(=O)Cc2cc(O)cc(O)c2C(=O)O1 | Mitogen-activated protein kinase kinase kinase 7 (MAP3K7, Homo sapiens, UniProt O43318) | enzyme activity | inhibitor | ATP luminescence |  | > 10
Nc1ncnc2c1ncn2[C@@H]1O[C@H](COP(=O)(O)OP(=O)(O)OP(=O)(O)O)[C@@H](O)[C@H]1O | Nucleotide-binding oligomerization domain-containing protein 1 (NOD1, Homo sapiens, UniProt Q9Y239) | ligand displacement |  | FP |  | ~0.015
Cc1ccc2nc(N3C(=O)C(O)=C(C(=O)OC(C)(C)C)C3c3ccc(-c4ccc(Cl)cc4)o3)sc2c1 (centres unmarked) | UDP-N-acetylglucosamine 1-carboxyvinyltransferase (murA, Escherichia coli K-12, UniProt P0A749) | enzyme activity | inhibitor |  |  | 4.5
COc1cc2c3cc1Oc1cc(ccc1O)C[C@@H]1c4c(cc(OC)c(O)c4Oc4ccc(cc4)C[C@@H]3N(C)CC2)CC[N+]1(C)C | Acetylcholinesterase | enzyme activity | inhibitor | Ellman |  | 54.4
COc1cc(Nc2ncc(F)c(Nc3ccc4c(n3)NC(=O)C(C)(C)O4)n2)cc(OC)c1OC | Fatty-acid amide hydrolase 1 (Faah, Rattus norvegicus, UniProt P97612) | enzyme activity | inhibitor |  |  | 1.58
